Reference: ChEMBL document CHEMBL3098049, “Concise synthesis and biological evaluation of 2-Aroyl-5-amino benzo[b]thiophene derivatives as a novel class of potent antimitotic agents” (J Med Chem, 2013)
pIC50: −log10 of the molar value. Active and inactive are the calls of the source. No cut-off for these calls is given here.

What was measured:
[1] = Inhibition of bovine brain tubulin polymerization preincubated for 15 mins followed by GTP addition measured for 20 mins by turbidometric analysis; set-up: species or system Bos taurus
[2] = Cytotoxicity against human Molt4/C8 cells assessed as growth inhibition after 48 hrs by coulter counting analysis; type: functional, cell-based; conditions: MOLT-4, 48 h
In short: (§1)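 Cells suspended at (3−5) × 10⁵ cells/mL and mixed 1:1 with compound dilutions. Incubated 48 h at 37 °C, counted with a Coulter counter. IC₅₀ = concentration inhibiting proliferation by 50%. Mean of at least three independent experiments.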

[3] = molecular target: T1, Tubulin (Homo sapiens) (UniProt P68371+Q9H4B7+P0DPH7+P68366+Q13509+Q71U36+P04350+Q3ZCM7+P07437+P68363+Q9BQE3+Q6PEY2+Q13885+Q9BVA1+Q9BUF5); assay: Displacement of [3H]-colchicine from tubulin (unknown origin) at 5 uM after 10 mins relative to control; type: protein-complex assay
[4] = tested on: L1210; assay: Cytotoxicity against mouse L1210 cells assessed as growth inhibition after 48 hrs by coulter counting analysis; type: functional, cell-based; conditions: L1210, 48 h; in short: as §1
[5] = Cytotoxicity against mouse FM3A/0 cells assessed as growth inhibition after 48 hrs by coulter counting analysis; type: functional, cell-based; conditions: FM3A/0, 48 h
[6] = Cytotoxicity against human CEM/0 cells assessed as growth inhibition after 48 hrs by coulter counting analysis; type: functional, cell-based; conditions: CCRF-CEM
[7] = tested on: HeLa; assay: Cytotoxicity against human HeLa cells assessed as growth inhibition after 48 hrs by coulter counting analysis; type: functional, cell-based
[8] = molecular target: T1, Tubulin (Homo sapiens); assay: Displacement of [3H]-colchicine from tubulin (unknown origin) at 1 uM after 10 mins relative to control; type: protein-complex assay
[9] = tested on: MNNG-HOS; assay: Antitumor activity against human MNNG-HOS cells xenografted in Balb/c-nu mouse assessed as reduction in tumor weight at 50 mg/kg, ip administered once every 3 days for 9 days measured after day 18; type: functional, organism-based; set-up: dose 50 mg/kg; conditions: HOS-TE85
In short: (§2)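 MNNG/HOS osteosarcoma cells grown to exponential phase, suspended in FBS-free MEM (10⁷ cells/mL), 0.1 mL injected into back hypodermis of nude mice. At ~100 mm³, 12 mice randomised to three groups (vehicle, CA-4P in isotonic saline, test in 5% DMSO/olive oil). 50 mg/kg ip at 0.01 mL/g on days 0, 3, 6, 9. Tumour volume and body weight tracked; tumours excised and weighed day 18; […].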

[10] = tested on: MNNG-HOS; assay: Antitumor activity against human MNNG-HOS cells xenografted in Balb/c-nu mouse assessed as tumor growth inhibition at 50 mg/kg, ip administered once every 3 days for 9 days measured on day 18 relative to vehicle-treated control; type: functional; conditions: HOS-TE85, ip, route intraperitoneal, read-out: TGI; in short: as §2

Row | Structure (SMILES) | pIC50 [1] | pIC50 [2] | inhibition [3] [%] | pIC50 [4] | pIC50 [5] | pIC50 [6] | pIC50 [7] | inhibition [8] [%] | Activity [9] | inhibition in vivo at 50 mg/kg [10] [%]
1 | COc1cc(C(=O)c2cc3cc(N)ccc3s2)cc(OC)c1OC | 5.49 | 7.74 | 65 | 9.11 | 8.55 | 7.96 | 7.89 | – | – | –
2 | COc1cc(C(=O)c2cc3cc(NC(=O)CBr)ccc3s2)cc(OC)c1OC | – | 6.02 | – | 5.85 | 5.77 | 6.59 | 5.80 | – | – | –
3 | C=C(Br)C(=O)Nc1ccc2sc(C(=O)c3cc(OC)c(OC)c(OC)c3)cc2c1 | – | 6.57 | – | 7.12 | 6.77 | 6.85 | 6.15 | – | – | –
4 | COc1cc(C(=O)c2sc3c(OC)cc(N)cc3c2C)cc(OC)c1OC | 6.32 | 7.85 | 95 | 7.92 | 7.82 | – | 7.89 | 90 | – | –
5 | COc1cc2sc(C(=O)c3cc(OC)c(OC)c(OC)c3)c(C)c2cc1N | 6.17 | 7.80 | 95 | 7.72 | 7.77 | 7.72 | – | 83 | – | –
6 | COc1cc(C(=O)c2sc3ccccc3c2N)cc(OC)c1OC | 5.38 | – | 39 | – | – | – | – | – | – | –
7 | COc1ccc(C(=O)c2cc3cc(N)cc(OC)c3s2)cc1 | – | 5.19 | – | < 5.00 | < 5.00 | 5.21 | – | – | – | –
8 | COc1cc(C(=O)c2cc3cc(NC(=O)CBr)cc(OC)c3s2)cc(OC)c1OC | – | 6.44 | – | 6.38 | 6.60 | 6.47 | 6.66 | – | – | –
9 | COc1cc(C(=O)c2cc3cc(NC(=O)CCl)cc(OC)c3s2)cc(OC)c1OC | – | 7.11 | – | – | 6.70 | 7.14 | 7.00 | – | – | –
10 | COc1cc(C(=O)c2sc3c(OC)cccc3c2N)cc(OC)c1OC | 5.68 | – | 39 | – | – | – | – | – | – | –
11 | COc1cc(C(=O)c2cc3cc(NC(C)=O)cc(OC)c3s2)cc(OC)c1OC | – | 7.01 | – | – | 6.47 | – | 7.16 | – | – | –
12 | COc1ccc(C(=O)c2cc3cc(N)cc(OC)c3s2)cc1OC | – | 5.77 | – | 5.72 | 5.66 | 5.85 | 5.80 | – | – | –
13 | COc1cc(C(=O)c2cc3cc(N(C)C)cc(OC)c3s2)cc(OC)c1OC | – | 6.01 | – | – | 5.96 | – | 6.44 | – | – | –
14 | COc1ccc(/C=C\c2cc(OC)c(OC)c(OC)c2)cc1OP(=O)(O)O [FOSBRETABULIN DISODIUM] | – | – | – | – | – | – | – | – | Active | 32
15 | C=C(Br)C(=O)Nc1cc(OC)c2sc(C(=O)c3cc(OC)c(OC)c(OC)c3)cc2c1 | – | 6.55 | – | 7.02 | 6.70 | 6.59 | 6.12 | – | – | –
16 | COc1cc(C(=O)c2sc3ccc(N)cc3c2C)cc(OC)c1OC | 5.89 | 7.00 | 78 | 8.10 | 6.70 | 7.14 | 7.00 | – | – | –
17 | COc1cc(C(=O)c2cc3cc(NC(=O)CI)ccc3s2)cc(OC)c1OC | – | 6.48 | – | 5.85 | 5.68 | – | 5.82 | – | – | –
18 | COc1cc(C(=O)c2cc3cc(NC(=O)CI)cc(OC)c3s2)cc(OC)c1OC | – | 6.48 | – | 6.39 | 6.43 | 6.51 | 6.70 | – | – | –
19 | CNc1cc(OC)c2sc(C(=O)c3cc(OC)c(OC)c(OC)c3)cc2c1 | – | 7.13 | – | 7.17 | 6.72 | – | 7.18 | – | – | –
